# In ChEMBL document CHEMBL1240422, “Design, synthesis and biological evaluation of 3,5-diaryl-isoxazoline/isoxazole-pyrrolobenzodiazepine conjugates as potential anticancer agents” (2010):
# Active and inactive are the calls of the source. The rule behind the calls is not given here.
# Key:
# CCRF-CEM = assay: Anticancer activity against human CCRF-CEM cells after 48 hrs by SRB assay; type: functional
# HL-60(TB) = assay: Anticancer activity against human HL-60(TB) cells after 48 hrs by SRB assay; type: functional; conditions: HL-60, 48 h
# K562 = assay: Anticancer activity against human K562 cells after 48 hrs by SRB assay; type: functional; conditions: K562, 48 h
# MOLT-4 = assay: Anticancer activity against human MOLT4 cells after 48 hrs by SRB assay; type: functional; conditions: MOLT-4, 48 h
# RPMI-8226 = assay: Anticancer activity against human RPMI8226 cells after 48 hrs by SRB assay; type: functional; conditions: RPMI-8226, 48 h
# SR = assay: Anticancer activity against human SR cells after 48 hrs by SRB assay; type: functional
# HOP-62 = assay: Anticancer activity against human HOP62 cells after 48 hrs by SRB assay; type: functional; conditions: HOP-62, 48 h
# Method in brief: (§1)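 Grown in RPMI 1640 with 10% FBS and 2 mM L-glutamine at 37 °C, 5% CO2. Seeded at densities set by doubling time, then preincubated 24 h. Continuous 48 h drug exposure at four concentrations (0.1, 1, 10, 100), triplicate wells. Fixed with cold TCA (final 10%) at 4 °C, 60 min. Stained with 0.4% SRB in 1% acetic acid, eluted with 10 mM Tris base, read at 540/690 nm. Percent growth versus control wells.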
# HOP-92 = assay: Anticancer activity against human HOP92 cells after 48 hrs by SRB assay; type: functional; conditions: HOP-92, 48 h
# NCI-H460 = assay: Anticancer activity against human NCI-H460 cells after 48 hrs by SRB assay; type: functional; conditions: NCI-H460, 48 h
# NCI-H522 = assay: Anticancer activity against human NCI-H522 cells after 48 hrs by SRB assay; type: functional; conditions: NCI-H522, 48 h
# COLO 205 = assay: Anticancer activity against human COLO205 cells after 48 hrs by SRB assay; type: functional; conditions: COLO 205, 48 h; method in brief: as §1
# HT-29 = assay: Anticancer activity against human HT-29 cells after 48 hrs by SRB assay; type: functional; conditions: HT-29, 48 h
# SW-620 = assay: Anticancer activity against human SW620 cells after 48 hrs by SRB assay; type: functional; conditions: SW-620, 48 h
# SF-268 = assay: Anticancer activity against human SF268 cells after 48 hrs by SRB assay; type: functional; conditions: SF-268, 48 h
# SF-539 = assay: Anticancer activity against human SF539 cells after 48 hrs by SRB assay; type: functional; conditions: SF-539, 48 h
# SNB-75 = assay: Anticancer activity against human SNB75 cells after 48 hrs by SRB assay; type: functional; conditions: SNB-75, 48 h
# LOX IMVI = assay: Anticancer activity against human LOXIMVI cells after 48 hrs by SRB assay; type: functional
# Malme-3M = assay: Anticancer activity against human MALME-3M cells after 48 hrs by SRB assay; type: functional
# M14 = assay: Anticancer activity against human M14 cells after 48 hrs by SRB assay; type: functional; conditions: M14, 48 h
# IGROV-1 = assay: Anticancer activity against human IGROV1 cells after 48 hrs by SRB assay; type: functional; conditions: IGROV-1, 48 h
# OVCAR-4 = assay: Anticancer activity against human OVCAR4 cells after 48 hrs by SRB assay; type: functional; conditions: OVCAR-4, 48 h
# OVCAR-5 = assay: Anticancer activity against human OVCAR5 cells after 48 hrs by SRB assay; type: functional; conditions: OVCAR-5, 48 h
# OVCAR-8 = assay: Anticancer activity against human OVCAR8 cells after 48 hrs by SRB assay; type: functional; conditions: OVCAR-8, 48 h
# SK-OV-3 = assay: Anticancer activity against human SKOV3 cells after 48 hrs by SRB assay; type: functional; conditions: SK-OV-3, 48 h
# ACHN = assay: Anticancer activity against human ACHN cells after 48 hrs by SRB assay; type: functional
# CAKI-1 = assay: Anticancer activity against human Caki1 cells after 48 hrs by SRB assay; type: functional; conditions: CAKI-1, 48 h
# SN12C = assay: Anticancer activity against human SN12C cells after 48 hrs by SRB assay; type: functional
# UO-31 = assay: Anticancer activity against human UO31 cells after 48 hrs by SRB assay; type: functional; conditions: UO-31, 48 h
# MCF7 = assay: Anticancer activity against human MCF7 cells after 48 hrs by SRB assay; type: functional; conditions: MCF7, 48 h; method in brief: as §1
# MDA-MB-231 = assay: Anticancer activity against human MDA-MB-231 cells after 48 hrs by SRB assay; type: functional; conditions: MDA-MB-231, 48 h
# MDA-MB-435 = assay: Anticancer activity against human MDA-MB-435 cells after 48 hrs by SRB assay; type: functional; conditions: MDA-MB-435, 48 h
# MDA-MB-468 = assay: Anticancer activity against human MDA-MB-468 cells after 48 hrs by SRB assay; type: functional; conditions: MDA-MB-468, 48 h
# PC-3 = assay: Anticancer activity against human PC3 cells after 48 hrs by SRB assay; type: functional; conditions: PC-3, 48 h; method in brief: as §1
# SK-MEL-28 = assay: Anticancer activity against human SK-MEL-28 cells after 48 hrs by SRB assay; type: functional; conditions: SK-MEL-28, 48 h
# SK-MEL-5 = assay: Anticancer activity against human SK-MEL-5 cells after 48 hrs by SRB assay; type: functional; conditions: SK-MEL-5, 48 h
# A-375 [1] = assay: Cell cycle arrest in human A375 cells assessed as accumulation at G0/G1 phase at 4 uM after 24 hrs using propidium iodide staining by FACS; type: functional
# Method in brief: (§2)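 Treated A375 cells (24 h) were harvested with trypsin-EDTA and fixed in ice-cold 70% ethanol (4 °C, 30 min). After a PBS wash, they were incubated with 1 mg/mL RNase A (37 °C, 30 min) and stained with propidium iodide solution containing trisodium citrate and Triton X-100. DNA content was measured by flow cytometry on 20,000 events. Controls were DMSO-treated.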
# A-375 [2] = assay: Cell cycle arrest in human A375 cells assessed as accumulation at S phase at 4 uM after 24 hrs using propidium iodide staining by FACS; type: functional; method in brief: as §2
# A-375 [3] = assay: Cell cycle arrest in human A375 cells assessed as accumulation at G2/M phase at 4 uM after 24 hrs using propidium iodide staining by FACS; type: functional; method in brief: as §2
# A-375 [4] = assay: Induction of apoptosis in human A375 cells assessed as reduction in CDK2 protein level at 4 uM after 24 hrs by Western blotting; type: functional, cell-based
# Method in brief: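 A375 cells were treated for 24 h and lysed in ice-cold RIPA buffer (1% NP-40, 0.5% deoxycholate, 0.1% SDS, protease inhibitors). Protein was quantified by Bradford assay, and 30 µg/lane was run on 12% SDS-PAGE and transferred to PVDF. Membranes were blocked 2 h at RT in TBST with 5% blocker, incubated with primary antibody overnight at 4 °C, then with HRP secondary (1:2000, 1 h, RT). Detection was by chemiluminescence, with β-actin as loading control.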
# A-375 [5] = assay: Induction of apoptosis in human A375 cells assessed as caspase3 activation at 4 uM after 24 hrs by fluorimetry; type: functional, cell-based
# Method in brief: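 Caspase-3 activity was measured by a fluorometric assay on lysates of treated and untreated A375 cells.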
compound,measurement,setting,value
COc1ccc(C2=NOC(c3cc(OC)c(OC)c(OC)c3)C2)cc1OCCCCOc1cc2c(cc1OC)C(=O)N1CCC[C@H]1C=N2 (stereo not given in full),GI50,CCRF-CEM,160 nM
same,GI50,HL-60(TB),180 nM
same,GI50,K562,120 nM
same,GI50,MOLT-4,200 nM
same,GI50,RPMI-8226,240 nM
same,GI50,SR,140 nM
same,GI50,HOP-62,270 nM
same,GI50,HOP-92,310 nM
same,GI50,NCI-H460,210 nM
same,GI50,NCI-H522,120 nM
same,GI50,COLO 205,210 nM
same,GI50,HT-29,360 nM
same,GI50,SW-620,230 nM
same,GI50,SF-268,340 nM
same,GI50,SF-539,220 nM
same,GI50,SNB-75,320 nM
same,GI50,LOX IMVI,220 nM
same,GI50,Malme-3M,210 nM
same,GI50,M14,180 nM
same,GI50,IGROV-1,240 nM
same,GI50,OVCAR-4,400 nM
same,GI50,OVCAR-5,420 nM
same,GI50,OVCAR-8,370 nM
same,GI50,SK-OV-3,470 nM
same,GI50,ACHN,280 nM
same,GI50,CAKI-1,250 nM
same,GI50,SN12C,300 nM
same,GI50,UO-31,290 nM
same,GI50,MCF7,200 nM
same,GI50,MDA-MB-231,190 nM
same,GI50,MDA-MB-435,170 nM
same,GI50,MDA-MB-468,220 nM
same,GI50,PC-3,2480 nM
same,GI50,SK-MEL-28,200 nM
same,GI50,SK-MEL-5,160 nM
same,Activity,A-375 [1],95.2%
same,Activity,A-375 [2],3.52%
same,Activity,A-375 [3],1.23%
same,Activity,A-375 [4],Active
same,Activity,A-375 [5],Active
